The values below come from ChEMBL document CHEMBL4028818, “Tricyclic 4,4-dimethyl-3,4-dihydrochromeno[3,4-d]imidazole derivatives as microsomal prostaglandin E2 synthase-1 (mPGES-1) inhibitors: SAR and in vivo efficacy in hyperalgesia pain model” (Bioorg Med Chem Lett, 2017).

Data set [1] in a line: Drug uptake in CSF of Dunkin Hartley guinea pig model of LPS-induced thermal hyperalgesia pain at 100 mg/kg, po qd measured 7 hrs post dose by LC/MS/MS analysis. The format is ADME, organism-based, Cavia porcellus, Cerebrospinal fluid. Conditions: read-out: Drug uptake. A digest of the protocol: (§1)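 In the guinea pig LPS thermal hyperalgesia model, plasma and CSF drug levels were measured at the pharmacodynamic time point after oral dosing. Concentrations are means of n = 8 animals per dose group.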

The target in a further data set is T1, CYP1A2 (Homo sapiens, UniProt P05177).
T1 sequence (P05177 whole entry): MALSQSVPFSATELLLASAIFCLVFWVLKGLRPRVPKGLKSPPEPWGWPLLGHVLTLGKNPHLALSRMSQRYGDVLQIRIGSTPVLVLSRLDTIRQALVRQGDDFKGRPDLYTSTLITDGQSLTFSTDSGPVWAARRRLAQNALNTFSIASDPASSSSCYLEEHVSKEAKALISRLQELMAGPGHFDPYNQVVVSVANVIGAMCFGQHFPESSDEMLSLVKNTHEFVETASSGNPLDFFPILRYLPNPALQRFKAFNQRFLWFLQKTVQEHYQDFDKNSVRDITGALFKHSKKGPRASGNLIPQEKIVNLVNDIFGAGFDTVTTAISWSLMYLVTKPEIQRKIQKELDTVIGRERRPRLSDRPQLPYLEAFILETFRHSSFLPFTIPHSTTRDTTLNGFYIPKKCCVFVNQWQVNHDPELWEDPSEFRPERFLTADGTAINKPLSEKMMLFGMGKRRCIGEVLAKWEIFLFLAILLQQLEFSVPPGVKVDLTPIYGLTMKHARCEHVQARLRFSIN
As to the kind of experiment: (§2) Inhibition of CYP1A2 in human liver microsomes at 10 uM measured after 20 mins in presence of NADPH by LC/MS/MS analysis relative to control. As to conditions: liver microsomes; call rule not given here. In kind it is ADME. Summed up: (§3)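 CYP isoforms 1A2, 2D6, 3A4, 2C9 and 2C19 were tested at 1 and 10 µM. Results are % inhibition compared with a no-inhibitor control, run in triplicate.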

Data set [2] in a line: Plasma concentration in Dunkin Hartley guinea pig model of LPS-induced thermal hyperalgesia pain at 100 mg/kg, po qd measured 7 hrs post dose by LC/MS/MS analysis. In kind it is ADME, organism-based, Cavia porcellus. A digest of the protocol:
as §1

The test system of another data set is Cavia porcellus. Kind of data set: Analgesic activity in Dunkin Hartley guinea pig hyperalgesia pain model assessed as inhibition of LPS-induced thermal hyperalgesia at 100 mg/kg, po qd administered 4 hrs prior to LPS stimulation measured after 4.5 hrs by plantar test relative to control. The format is functional. Summed up: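 LPS was injected into the guinea pig plantar to induce thermal hyperalgesia, and compound was given orally. Response is expressed as % hyperalgesia, with a saline-injected naive group as 0% and the vehicle-treated LPS group as 100%. Values are mean ± SEM, n = 8 per dose group.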

The next data set concerns the target T2, Cytochrome P450 1A2 (Homo sapiens, UniProt P05177).
T2 sequence (P05177 whole entry): T1 sequence (P05177 whole entry)
The data set is described as §2. The format is ADME. Conditions: microsomes, 20 min, 10 µM. A digest of the protocol: as §3

Data set [3] is described as follows: Cmax in Guinea pig at 100 mg/kg, po. The format is ADME, organism-based, Cavia porcellus. More on the design: dose 100 mg/kg, route oral. As to conditions: in vivo. A digest of the protocol: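 Single oral dose given to guinea pigs as a 0.5% methylcellulose suspension. Values are mean ± SD, n = 3.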

Turning to `CC1(C)Oc2cc(C#Cc3cc(Cl)ccc3F)ccc2-c2[nH]c(-c3c(F)cccc3Cl)nc21`, the concentration at 7 h stood at 0.00263 µM in data set [1] and 13.8 µM in data set [2]. The inhibition (usually the drop in the measured response relative to a control, in per cent) at 20 min, 10 µM at CYP1A2 came out at 33.9%. Further, in the data set on Cavia porcellus, the inhibition in vivo (usually the relative decrease from the control value, in per cent) at 100 mg/kg turned out to be 26%.

Consider `CC1(C)Oc2cc(-c3cccc(OC(F)(F)F)c3)ccc2-c2[nH]c(-c3c(F)cccc3Cl)nc21`, for which the “inhibition (INH)” value at Cytochrome P450 1A2 is recorded as “Not Active”. Besides, the concentration in data set [3] peaked (Cmax) at 0.803 µg/mL.
